Laboratory results as given in ChEMBL document CHEMBL1137367, “Design, synthesis, and preliminary evaluation of doxazolidine carbamates as prodrugs activated by carboxylesterases” (J Med Chem, 2006).

Experiments:
MCF7 [1] = experiment: Growth inhibition of MCF7 cells by crystal violet assay after 24 hrs; assay type: functional, cell-based; conditions: Homo sapiens, MCF7, 24 h
Summary of the method: (§1)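 Cancer lines were grown in RPMI 1640 with 10% FCS and 1% pen-strep and seeded at 1000 cells/well overnight. Drug was given in serum-free medium for 3 or 24 h, then fresh complete medium until controls reached ~80% confluence (3-5 days). Cells were fixed with glutaraldehyde and stained with crystal violet, solubilised in 70% ethanol and read at 588 nm. IC50 is log molar, with six replicates per concentration and ≥2 experiments.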

NCI/ADR-RES [2] = experiment: Growth inhibition of MCF7/Adr cells by crystal violet assay after 24 hrs; assay type: functional, cell-based; conditions: Homo sapiens; summary of the method: as §1
DU-145 = experiment: Growth inhibition of DU145 cells by crystal violet assay after 24 hrs; assay type: functional, cell-based; conditions: Homo sapiens, DU-145, 24 h; summary of the method: as §1
Vero [3] = experiment: Cytotoxicity against Vero cells by MTT assay after 24 hrs; assay type: functional, cell-based; conditions: Chlorocebus sabaeus
Summary of the method: (§2)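 Vero cells were grown in DMEM with 10% FCS and 1% pen-strep at 37 °C in 5% CO2. They were seeded at 1000 cells/well and left overnight to adhere. Drug was given in serum-free medium for 3 or 24 h, then replaced with fresh complete medium until untreated wells reached ~80% confluence (3-5 days). MTT was read at 554 nm and IC50 given as log molar. Each concentration was run in six wells, each experiment at least twice.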

H9c2 [4] = experiment: Growth inhibition of H9c2(2-1) cells by crystal violet assay after 24 hrs; conditions: Rattus norvegicus, H9c2, 24 h
SHP77 = experiment: Growth inhibition of SHP77 cells by crystal violet assay after 24 hrs; assay type: functional, cell-based; conditions: Homo sapiens, SHP77, 24 h; summary of the method: as §1
HepG2 [5] = experiment: Growth inhibition of HepG2 cells by crystal violet assay after 24 hrs; assay type: functional, cell-based; conditions: Homo sapiens, HepG2, 24 h; summary of the method: as §1
SK-HEP1 [6] = experiment: Growth inhibition of SK-HEP-1 cells by crystal violet assay after 24 hrs; assay type: functional, cell-based; conditions: Homo sapiens, SK-HEP1, 24 h; summary of the method: as §1
SK-HEP1 [7] = experiment: Growth inhibition of SK-HEP-1 cells by crystal violet assay after 3 hrs; assay type: functional, cell-based; conditions: Homo sapiens, SK-HEP1, 3 h; summary of the method: as §1
H9c2 [8] = experiment: Growth inhibition of rat H9c2(2-1) cells by MTT assay after 3 hrs; assay type: functional, cell-based; conditions: H9c2, 3 h
Summary of the method: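 Rat cardiomyocytes were kept in DMEM with 10% FCS and pen-strep and seeded at 500 cells/well overnight. They got serum-free drug medium for 3 h, then fresh complete medium until controls reached ~80% confluence (3-5 days). Read-out was MTT optical density at 554 nm, with IC50 as log molar concentration. There were six replicates per concentration and at least two experiments.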

MCF7 [9] = experiment: Growth inhibition of MCF7 cells by crystal violet assay after 3 hrs; assay type: functional, cell-based; conditions: Homo sapiens, MCF7, 3 h
Summary of the method: (§3)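 Cells were seeded at 1000/well and left to adhere overnight at 37 °C in 5% CO2. They were then exposed for 3 h to a range of drug concentrations in serum-free RPMI 1640. Medium was replaced with fresh RPMI containing 10% fetal calf serum and 1% pen-strep, and cells were grown until untreated controls reached ~80% confluence (3-5 days). Cells were fixed with glutaraldehyde, stained with crystal violet, and the dye was solubilised in 70% ethanol before reading OD at 588 nm. IC50 is given as log molar. Each concentration was run six-fold, and each experiment at least twice.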

HepG2 [10] = experiment: Growth inhibition of HepG2 cells by crystal violet assay after 3 hrs; assay type: functional, cell-based; conditions: Homo sapiens, HepG2, 3 h; summary of the method: as §3
NCI/ADR-RES [11] = experiment: Growth inhibition of MCF7/Adr cells by crystal violet assay after 3 hrs; assay type: functional, cell-based; conditions: Homo sapiens; summary of the method: as §1
[12] = Stability in buffer at pH 7.4 after 24 hrs; assay type: physicochemical; conditions: pH 7.4, 24 h
Summary of the method: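 The compound was held in pH 7.4 buffer, without cells or growth medium, for 24 h at ambient temperature. Hydrolysis was followed by HPLC.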

SK-HEP1 [13] = experiment: Decrease in drug uptake in SK-HEP-1 cells by flow cytometry at 0.5 uM in presence of 10% fetal bovine serum; assay type: functional, Homo sapiens; parameters: scale not given: the % may be the effect or the level left
Summary of the method: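 SK-HEP-1 cells at 200,000 per well were attached overnight. They were then exposed at 37 °C to 0.5 μM drug (final) in RPMI with 10% fetal bovine serum or without serum. Cells were trypsinized at 0.5, 1, 1.5, 2 and 3 h and Dox fluorophore measured by flow cytometry. Mean fluorescence was divided by untreated control to give relative fluorescence.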

Vero [14] = experiment: Cytotoxicity against Vero cells by MTT assay after 3 hrs; assay type: functional, cell-based; conditions: Chlorocebus sabaeus; summary of the method: as §2

With `CCCCOC(=O)Nc1ccc(COC(=O)N2CO[C@@H]3[C@H](C)O[C@@H](O[C@H]4C[C@](O)(C(=O)CO)Cc5c(O)c6c(c(O)c54)C(=O)c4c(OC)cccc4C6=O)C[C@@H]32)cc1` as the molecule, how does the IC50 (MCF7 [1]) read?
Its IC50 is 79400 nM.

And the IC50 (NCI/ADR-RES [2])?
Its IC50 is 1260 nM.

What about the IC50 (DU-145) of the same molecule?
The IC50 was 501 nM.

And the IC50 (Vero [3])?
The IC50 was 794 nM.

And the IC50 (H9c2 [4])?
The IC50 was 63.1 nM.

And the IC50 (SHP77)?
The IC50 was 79.4 nM.

What about the IC50 (HepG2 [5]) of the same molecule?
The IC50 was 20 nM.

What about the IC50 (SK-HEP1 [6]) of the same molecule?
The IC50 was 1580 nM.

Which results are given for `CCCCOC(=O)N1CO[C@@H]2[C@H](C)O[C@@H](O[C@H]3C[C@](O)(C(=O)CO)Cc4c(O)c5c(c(O)c43)C(=O)c3c(OC)cccc3C5=O)C[C@@H]21`?
IC50 (MCF7 [1]): 794 nM; IC50 (NCI/ADR-RES [2]): 631 nM; IC50 (DU-145): 398 nM; IC50 (Vero [3]): 501 nM; IC50 (H9c2 [4]): 1580 nM; IC50 (SHP77): 251 nM; IC50 (HepG2 [5]): 200 nM; IC50 (SK-HEP1 [6]): 398 nM

Which results are given for `CCOC(=O)N1CO[C@@H]2[C@H](C)O[C@@H](O[C@H]3C[C@](O)(C(=O)CO)Cc4c(O)c5c(c(O)c43)C(=O)c3c(OC)cccc3C5=O)C[C@@H]21`?
IC50 (MCF7 [1]): < 1000 nM; IC50 (SK-HEP1 [7]): > 1000 nM; IC50 (NCI/ADR-RES [2]): > 10000 nM; IC50 (H9c2 [8]): 1580 nM; IC50 (MCF7 [9]): > 1000 nM; IC50 (HepG2 [10]): > 1000 nM; IC50 (NCI/ADR-RES [11]): 5010 nM; IC50 (HepG2 [5]): > 1000 nM; IC50 (SK-HEP1 [6]): > 1000 nM

Which IC50 (MCF7 [1]) does the source give for `CCCCCOC(=O)Nc1ccc(COC(=O)N2CO[C@@H]3[C@H](C)O[C@@H](O[C@H]4C[C@](O)(C(=O)CO)Cc5c(O)c6c(c(O)c54)C(=O)c4c(OC)cccc4C6=O)C[C@@H]32)cc1` here?
Its IC50 is 2510 nM.

And the IC50 (NCI/ADR-RES [2])?
Its IC50 is 316 nM.

What about the IC50 (DU-145) of the same molecule?
The IC50 was 200 nM.

What about the IC50 (Vero [3]) of the same molecule?
Its IC50 is 1000 nM.

What about the IC50 (H9c2 [4]) of the same molecule?
Its IC50 is 631 nM.

What about the IC50 (SHP77) of the same molecule?
Its IC50 is 50.1 nM.

And the IC50 (HepG2 [5])?
Its IC50 is 50.1 nM.

What about the IC50 (SK-HEP1 [6]) of the same molecule?
Its IC50 is 1000 nM.

Which IC50 (MCF7 [1]) does the source give for `CCCCCOC(=O)N1CO[C@@H]2[C@H](C)O[C@@H](O[C@H]3C[C@](O)(C(=O)CO)Cc4c(O)c5c(c(O)c43)C(=O)c3c(OC)cccc3C5=O)C[C@@H]21` here?
Its IC50 is 794 nM.

And the IC50 (SK-HEP1 [7])?
The IC50 was > 1000 nM.

What about the IC50 (NCI/ADR-RES [2]) of the same molecule?
Its IC50 is 1000 nM.

What about the IC50 (DU-145) of the same molecule?
The IC50 was 1000 nM.

And the IC50 (Vero [3])?
Its IC50 is 5010 nM.

What about the Stability [12] of the same molecule?
The Stability was “Stable”.

What about the IC50 (H9c2 [4]) of the same molecule?
Its IC50 is 251 nM.

And the IC50 (SHP77)?
The IC50 was 501 nM.

And the Activity (SK-HEP1 [13])?
Its Activity is 25%.

What about the IC50 (MCF7 [9]) of the same molecule?
Its IC50 is > 1000 nM.

And the IC50 (HepG2 [10])?
Its IC50 is > 1000 nM.

And the IC50 (HepG2 [5])?
Its IC50 is 316 nM.

What about the IC50 (Vero [14]) of the same molecule?
The IC50 was 3980 nM.

And the IC50 (SK-HEP1 [6])?
The IC50 was 200 nM.

For `COc1cccc2c1C(=O)c1c(O)c3c(c(O)c1C2=O)C[C@@](O)(C(=O)CO)C[C@@H]3O[C@H]1C[C@@H]2NCO[C@@H]2[C@H](C)O1` [DOXAZOLIDINE], which IC50 (SK-HEP1 [7]) is on record?
Its IC50 is 3.98 nM.

What about the IC50 (Vero [3]) of the same molecule?
The IC50 was 7.94 nM.

And the IC50 (H9c2 [8])?
Its IC50 is 31.6 nM.

What about the IC50 (MCF7 [9]) of the same molecule?
Its IC50 is 3.16 nM.

And the IC50 (HepG2 [10])?
The IC50 was 10 nM.

What about the IC50 (NCI/ADR-RES [11]) of the same molecule?
The IC50 was 3.16 nM.

What about the IC50 (Vero [14]) of the same molecule?
Its IC50 is 6.31 nM.

With `COc1cccc2c1C(=O)c1c(O)c3c(c(O)c1C2=O)C[C@@](O)(C(=O)CO)C[C@@H]3O[C@H]1C[C@H](N)[C@H](O)[C@H](C)O1` [DOXORUBICIN] as the molecule, how does the IC50 (MCF7 [1]) read?
Its IC50 is 12.6 nM.

What about the IC50 (SK-HEP1 [7]) of the same molecule?
Its IC50 is 100 nM.

What about the IC50 (NCI/ADR-RES [2]) of the same molecule?
The IC50 was 2510 nM.

What about the IC50 (DU-145) of the same molecule?
Its IC50 is 31.6 nM.

And the IC50 (Vero [3])?
The IC50 was 501 nM.

And the IC50 (H9c2 [8])?
The IC50 was 31.6 nM.

And the IC50 (H9c2 [4])?
The IC50 was 20 nM.

And the IC50 (SHP77)?
Its IC50 is 126 nM.

What about the IC50 (MCF7 [9]) of the same molecule?
The IC50 was 316 nM.

What about the IC50 (HepG2 [10]) of the same molecule?
Its IC50 is 200 nM.

And the IC50 (NCI/ADR-RES [11])?
The IC50 was 6310 nM.

And the IC50 (HepG2 [5])?
Its IC50 is 31.6 nM.

And the IC50 (Vero [14])?
The IC50 was 1000 nM.

And the IC50 (SK-HEP1 [6])?
The IC50 was 50.1 nM.
